Measured values as given in ChEMBL document CHEMBL4118042, “Cucurbitane Glucosides from the Crude Extract of Siraitia grosvenorii with Moderate Effects on PGC-1α Promoter Activity” (J Nat Prod, 2017).

What was measured:
Format in all cases: cell-based
[1] = biological target: T1, Peroxisome proliferator-activated receptor gamma coactivator 1-alpha (Homo sapiens) (UniProt Q9UBK2); experiment: Activation of PGC1alpha transcriptional activity (unknown origin) expressed in HEK293 cells at 10 uM after overnight incubation by luciferase reporter gene assay relative to control
T1 sequence (whole entry): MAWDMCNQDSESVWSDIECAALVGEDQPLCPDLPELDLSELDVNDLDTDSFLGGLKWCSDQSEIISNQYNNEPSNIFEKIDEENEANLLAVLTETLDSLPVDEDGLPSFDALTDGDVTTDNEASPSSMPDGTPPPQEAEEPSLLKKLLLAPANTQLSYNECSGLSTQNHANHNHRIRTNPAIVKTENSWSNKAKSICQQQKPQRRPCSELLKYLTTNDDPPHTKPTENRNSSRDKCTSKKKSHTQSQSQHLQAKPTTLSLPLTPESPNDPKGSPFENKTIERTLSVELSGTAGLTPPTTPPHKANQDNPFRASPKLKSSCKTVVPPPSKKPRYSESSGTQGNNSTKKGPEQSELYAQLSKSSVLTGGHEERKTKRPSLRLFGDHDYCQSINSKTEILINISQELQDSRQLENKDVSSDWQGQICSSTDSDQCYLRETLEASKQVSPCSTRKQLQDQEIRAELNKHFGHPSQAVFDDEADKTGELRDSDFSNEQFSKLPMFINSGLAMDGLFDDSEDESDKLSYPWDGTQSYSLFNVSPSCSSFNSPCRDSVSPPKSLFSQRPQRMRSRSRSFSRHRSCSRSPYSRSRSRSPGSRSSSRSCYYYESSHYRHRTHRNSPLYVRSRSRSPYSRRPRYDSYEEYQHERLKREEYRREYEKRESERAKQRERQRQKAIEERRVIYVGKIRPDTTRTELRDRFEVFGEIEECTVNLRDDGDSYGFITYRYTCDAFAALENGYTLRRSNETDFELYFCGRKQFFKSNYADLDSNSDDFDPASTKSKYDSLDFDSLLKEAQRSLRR
How it was run: (§1)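 HEK293 cells stably carrying a luciferase reporter driven by the PGC-1α promoter, grown in high-glucose DMEM with 10% FBS, penicillin and streptomycin at 37 °C in 5% CO2. About 2800 cells per well; after 24 h, compound added at final 10 or 20 μM, or forskolin 5 μM or dexamethasone 100 nM, with equal DMSO as blank. Incubated overnight, then luciferase substrate added and luminescence read. Values normalized to DMSO (100%), mean ± SEM, Student's t test.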

[2] = biological target: T1, Peroxisome proliferator-activated receptor gamma coactivator 1-alpha (Homo sapiens); experiment: Activation of PGC1alpha transcriptional activity (unknown origin) expressed in HEK293 cells at 20 uM after overnight incubation by luciferase reporter gene assay relative to control; how it was run: as §1
[3] = biological target: T1, Peroxisome proliferator-activated receptor gamma coactivator 1-alpha (Homo sapiens); experiment: Activation of PGC1alpha transcriptional activity (unknown origin) expressed in HEK293 cells at 5 uM after 24 hrs by luciferase reporter gene assay relative to control
[4] = biological target: T1, Peroxisome proliferator-activated receptor gamma coactivator 1-alpha (Homo sapiens); experiment: Activation of PGC1alpha transcriptional activity (unknown origin) expressed in HEK293 cells at 5 uM after overnight incubation by luciferase reporter gene assay relative to control; how it was run: as §1
[5] = biological target: T1, Peroxisome proliferator-activated receptor gamma coactivator 1-alpha (Homo sapiens); experiment: Activation of PGC1alpha transcriptional activity (unknown origin) expressed in HEK293 cells at 100 nM after 24 hrs by luciferase reporter gene assay relative to control; how it was run: as §1
[6] = biological target: T1, Peroxisome proliferator-activated receptor gamma coactivator 1-alpha (Homo sapiens); experiment: Activation of PGC1alpha transcriptional activity (unknown origin) expressed in HEK293 cells at 100 nM after overnight incubation by luciferase reporter gene assay relative to control; how it was run: as §1

Row | Activity [1] | Activity [2] | SMILES | further results
1 | 129% | 132% | C[C@H](CC[C@@H](O[C@@H]1O[C@H](CO)[C@@H](O)[C@H](O)[C@H]1O[C@@H]1O[C@H](CO)[C@@H](O)[C@H](O)[C@H]1O)C(C)(C)O)[C@H]1CC[C@@]2(C)[C@@H]3CC=C4[C@@H](CC[C@H](O[C@@H]5O[C@H](CO[C@@H]6O[C@H](CO)[C@@H](O)[C@H](O)[C@H]6O)[C@@H](O)[C@H](O)[C@H]5O)C4(C)C)[C@]3(C)C(=O)C[C@]12C | –
2 | – | – | C=C[C@@]1(C)CC(=O)[C@]2(O)[C@@]3(C)[C@@H](O)CCC(C)(C)[C@@H]3[C@H](O)[C@H](OC(C)=O)[C@@]2(C)O1 | fold change (FC) [3]: 1.4; Activity [4]: 145%
3 | 97.8% | 122% | C[C@H](CC[C@@H](O[C@@H]1O[C@H](CO)[C@@H](O)[C@H](O)[C@H]1O[C@@H]1O[C@H](CO)[C@@H](O)[C@H](O)[C@H]1O)C(C)(C)O)[C@H]1CC[C@@]2(C)[C@@H]3C(=O)C=C4[C@@H](CC[C@H](O[C@@H]5O[C@H](CO)[C@@H](O)[C@H](O)[C@H]5O)C4(C)C)[C@]3(C)[C@H](O)C[C@]12C | –
4 | 107% | 123% | C[C@H](CC[C@@H](O[C@@H]1O[C@H](CO)[C@@H](O)[C@H](O)[C@H]1O[C@@H]1O[C@H](CO)[C@@H](O)[C@H](O)[C@H]1O)C(C)(C)O)[C@H]1CC[C@@]2(C)[C@@H]3CC=C4[C@@H](CC[C@H](O[C@@H]5O[C@H](CO)[C@@H](O)[C@H](O)[C@H]5O)C4(C)C)[C@]3(C)C(=O)C[C@]12C | –
5 | 105% | 126% | C[C@H](CC[C@@H](O[C@@H]1O[C@H](CO)[C@@H](O)[C@H](O)[C@H]1O[C@@H]1O[C@H](CO)[C@@H](O)[C@H](O)[C@H]1O)C(C)(C)O)[C@H]1CC[C@@]2(C)[C@@H]3C(=O)C=C4[C@@H](CC[C@H](O[C@@H]5O[C@H](CO[C@@H]6O[C@H](CO)[C@@H](O)[C@H](O)[C@H]6O)[C@@H](O)[C@H](O)[C@H]5O)C4(C)C)[C@]3(C)[C@H](O)C[C@]12C | –
6 | – | – | C[C@@H]1C[C@H]2[C@@H]3CCC4=CC(=O)C=C[C@]4(C)[C@@]3(F)[C@@H](O)C[C@]2(C)[C@@]1(O)C(=O)CO | fold change (FC) [5]: 1.7; Activity [6]: 172%
